Experimental data taken from ChEMBL document CHEMBL3112420, “Discovery of 8-cyclopentyl-2-[4-(4-methyl-piperazin-1-yl)-phenylamino]-7-oxo-7,8-dihydro-pyrido[2,3-d]pyrimidine-6-carbonitrile (7x) as a potent inhibitor of cyclin-dependent kinase 4 (CDK4) and AMPK-related kinase 5 (ARK5)” (J Med Chem, 2014).
The source made the active and inactive calls. The rule behind the calls is not given here.

Assays:
[1] = Cytotoxicity against human SNU5 cells after 96 hrs by Cell-Titer Blue assay; format: functional; details: SNU-5, 96 h
[2] = target: Receptor-type tyrosine-protein kinase FLT3 (Homo sapiens, UniProt P36888); test: Inhibition of FLT3 (unknown origin)
Receptor-type tyrosine-protein kinase FLT3, sequence (P36888 whole entry): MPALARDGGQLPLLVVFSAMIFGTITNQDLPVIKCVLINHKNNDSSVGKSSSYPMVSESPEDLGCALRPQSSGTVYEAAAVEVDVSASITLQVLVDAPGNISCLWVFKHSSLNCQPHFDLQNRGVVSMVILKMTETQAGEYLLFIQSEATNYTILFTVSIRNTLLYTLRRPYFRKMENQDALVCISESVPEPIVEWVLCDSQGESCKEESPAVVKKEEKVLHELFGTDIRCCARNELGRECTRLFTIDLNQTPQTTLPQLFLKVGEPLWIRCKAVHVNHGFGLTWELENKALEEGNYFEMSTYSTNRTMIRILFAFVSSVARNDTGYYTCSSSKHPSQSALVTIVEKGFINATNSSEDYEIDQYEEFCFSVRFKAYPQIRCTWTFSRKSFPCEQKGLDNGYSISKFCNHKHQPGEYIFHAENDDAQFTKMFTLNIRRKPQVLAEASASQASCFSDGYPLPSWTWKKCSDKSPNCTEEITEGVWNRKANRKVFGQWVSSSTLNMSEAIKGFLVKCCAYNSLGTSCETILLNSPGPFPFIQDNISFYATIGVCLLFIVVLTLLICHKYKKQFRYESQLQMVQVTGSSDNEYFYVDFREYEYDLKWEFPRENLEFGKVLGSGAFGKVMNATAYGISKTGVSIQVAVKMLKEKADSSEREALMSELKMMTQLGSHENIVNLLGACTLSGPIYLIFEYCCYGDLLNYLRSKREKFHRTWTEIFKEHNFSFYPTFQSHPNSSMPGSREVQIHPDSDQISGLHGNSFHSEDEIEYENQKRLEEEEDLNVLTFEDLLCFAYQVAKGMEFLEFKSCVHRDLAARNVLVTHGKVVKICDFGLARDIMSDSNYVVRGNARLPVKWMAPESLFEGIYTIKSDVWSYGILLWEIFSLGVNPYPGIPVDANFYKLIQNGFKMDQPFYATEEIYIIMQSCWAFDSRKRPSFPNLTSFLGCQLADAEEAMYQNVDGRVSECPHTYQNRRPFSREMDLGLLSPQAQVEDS

[3] = Cytotoxicity against human GRANTA-519 cells after 96 hrs by Cell-Titer Blue assay; format: functional; details: Granta-519, 96 h
MDA-MB-157 = test: Cytotoxicity against human MDA-MB-157 cells after 96 hrs by Cell-Titer Blue assay; format: functional; details: MDA-MB-157, 96 h
K562 = test: Cytotoxicity against human K562 cells after 96 hrs by Cell-Titer Blue assay; format: functional, cell-based; details: K562, 96 h
[4] = Cytotoxicity against human DLD1 cells after 96 hrs by Cell-Titer Blue assay; format: functional; details: DLD-1, 96 h
MCF7 [5] = test: Cell cycle arrest in human MCF7 cells assessed as accumulation at sub-G1 phase at 0.5 to 1 uM after 48 hrs by propidium iodide staining-based flow cytometric analysis; format: functional
HCT-15 = test: Cytotoxicity against human HCT15 cells after 96 hrs by Cell-Titer Blue assay; format: functional; details: HCT-15, 96 h
[6] = Cytotoxicity against human SNU449 cells after 96 hrs by Cell-Titer Blue assay; format: functional; details: SNU-449, 96 h
A549 = test: Cytotoxicity against human A549 cells after 96 hrs by Cell-Titer Blue assay; format: functional; details: A549, 96 h
[7] = Cytotoxicity against human SNU398 cells after 96 hrs by Cell-Titer Blue assay; format: functional; details: SNU-398, 96 h
[8] = target: Cyclin-dependent kinase 4/cyclin D1 (Homo sapiens, UniProt P11802); test: Inhibition of CDK4/cyclinD1 (unknown origin); format: protein-complex assay
Cyclin-dependent kinase 4/cyclin D1, sequence (P11802 whole entry): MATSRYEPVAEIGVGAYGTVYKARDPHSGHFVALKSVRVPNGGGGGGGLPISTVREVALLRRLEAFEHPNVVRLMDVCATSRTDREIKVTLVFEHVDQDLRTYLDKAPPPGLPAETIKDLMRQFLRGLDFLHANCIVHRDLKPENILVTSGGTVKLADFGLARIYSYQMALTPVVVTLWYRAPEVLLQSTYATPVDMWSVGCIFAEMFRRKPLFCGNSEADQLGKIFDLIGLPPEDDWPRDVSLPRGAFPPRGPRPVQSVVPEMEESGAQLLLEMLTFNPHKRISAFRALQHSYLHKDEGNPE
Cyclin-dependent kinase 4/cyclin D1, sequence (P24385 whole entry, further chain): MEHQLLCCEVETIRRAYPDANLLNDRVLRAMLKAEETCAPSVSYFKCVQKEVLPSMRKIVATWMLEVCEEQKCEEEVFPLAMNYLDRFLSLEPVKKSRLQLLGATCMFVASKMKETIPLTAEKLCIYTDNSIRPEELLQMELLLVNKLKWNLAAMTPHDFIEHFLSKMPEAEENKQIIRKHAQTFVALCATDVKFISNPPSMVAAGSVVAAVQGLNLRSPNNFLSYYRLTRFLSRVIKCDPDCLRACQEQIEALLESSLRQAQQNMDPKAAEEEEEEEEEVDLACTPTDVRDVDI

MDA-MB-231 [9] = test: Induction of apoptosis in human MDA-MB-231 cells assessed as PARP cleavage after 24 hrs by Western blotting analysis; format: functional, cell-based
[10] = Cytotoxicity against human Capan1 cells after 96 hrs by Cell-Titer Blue assay; format: functional; details: CAPAN-1, 96 h
[11] = target: Platelet-derived growth factor receptor beta (Homo sapiens, UniProt P09619); test: Inhibition of PDGFRbeta (unknown origin)
Platelet-derived growth factor receptor beta, sequence (P09619 whole entry): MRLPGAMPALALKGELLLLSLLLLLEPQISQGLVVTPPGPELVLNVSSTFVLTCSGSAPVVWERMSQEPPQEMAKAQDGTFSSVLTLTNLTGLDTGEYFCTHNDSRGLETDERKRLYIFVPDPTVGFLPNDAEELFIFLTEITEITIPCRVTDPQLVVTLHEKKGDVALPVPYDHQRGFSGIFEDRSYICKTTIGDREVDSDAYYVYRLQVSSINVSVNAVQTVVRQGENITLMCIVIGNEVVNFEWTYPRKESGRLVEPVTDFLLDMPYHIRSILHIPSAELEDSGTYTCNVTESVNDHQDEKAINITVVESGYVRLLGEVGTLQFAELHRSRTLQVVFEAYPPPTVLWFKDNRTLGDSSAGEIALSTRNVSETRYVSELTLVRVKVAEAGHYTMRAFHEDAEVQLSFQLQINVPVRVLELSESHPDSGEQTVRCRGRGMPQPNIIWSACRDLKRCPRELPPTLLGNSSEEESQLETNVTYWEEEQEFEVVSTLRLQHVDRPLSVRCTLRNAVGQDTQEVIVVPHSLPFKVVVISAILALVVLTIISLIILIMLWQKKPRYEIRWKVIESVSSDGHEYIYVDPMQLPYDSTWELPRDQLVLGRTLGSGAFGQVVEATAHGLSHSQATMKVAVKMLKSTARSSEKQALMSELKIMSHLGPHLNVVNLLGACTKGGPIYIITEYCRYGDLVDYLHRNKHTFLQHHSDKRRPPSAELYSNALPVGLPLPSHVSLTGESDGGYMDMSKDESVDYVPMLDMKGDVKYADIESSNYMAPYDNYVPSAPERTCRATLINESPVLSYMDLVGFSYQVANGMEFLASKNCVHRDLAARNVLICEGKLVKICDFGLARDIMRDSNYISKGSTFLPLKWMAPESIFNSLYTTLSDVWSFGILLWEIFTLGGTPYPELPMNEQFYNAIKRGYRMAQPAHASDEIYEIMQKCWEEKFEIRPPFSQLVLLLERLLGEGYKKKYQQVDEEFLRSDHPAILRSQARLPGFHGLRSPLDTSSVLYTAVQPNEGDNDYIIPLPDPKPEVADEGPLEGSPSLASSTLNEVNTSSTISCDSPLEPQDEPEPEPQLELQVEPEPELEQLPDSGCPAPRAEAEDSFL

NCI-N87 = test: Cytotoxicity against human NCI-N87 cells after 96 hrs by Cell-Titer Blue assay; format: functional; details: NCI-N87, 96 h
[12] = target: Tyrosine-protein kinase Fyn (Homo sapiens, UniProt P06241); test: Inhibition of FYN (unknown origin)
Tyrosine-protein kinase Fyn, sequence (P06241 whole entry): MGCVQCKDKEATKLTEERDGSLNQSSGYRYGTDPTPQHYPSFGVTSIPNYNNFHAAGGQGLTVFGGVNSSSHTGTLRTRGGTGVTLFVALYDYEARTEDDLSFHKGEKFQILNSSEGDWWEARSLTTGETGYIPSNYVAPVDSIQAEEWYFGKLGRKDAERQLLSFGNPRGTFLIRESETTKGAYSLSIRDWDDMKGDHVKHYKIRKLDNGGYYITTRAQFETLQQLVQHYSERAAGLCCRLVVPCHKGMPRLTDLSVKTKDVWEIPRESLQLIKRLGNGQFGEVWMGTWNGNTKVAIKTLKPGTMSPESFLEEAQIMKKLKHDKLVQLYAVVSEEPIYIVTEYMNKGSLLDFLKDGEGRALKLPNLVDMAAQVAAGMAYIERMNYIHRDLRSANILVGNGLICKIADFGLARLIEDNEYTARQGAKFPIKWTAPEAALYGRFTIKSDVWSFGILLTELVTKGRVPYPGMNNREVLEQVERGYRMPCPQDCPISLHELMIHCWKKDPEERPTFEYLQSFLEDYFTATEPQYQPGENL

[13] = Cytotoxicity against human BT20 cells after 96 hrs by Cell-Titer Blue assay; format: functional; details: BT-20, 96 h
[14] = Toxicity in CD-1 mouse […] assessed as survival rate at 200 mg/kg, ip administered for 5 days measured after 10 days; format: organism-based; parameters: dose 200 mg/kg, route intraperitoneal; details: in vivo
How it was run: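 Female CD-1 mice (n=3) were given 200 mg/kg ip on 5 consecutive days. They were then monitored for signs of toxicity, with survival followed beyond 10 days after injection. This came after an initial single-dose test at 100 or 200 mg/kg ip with 7-day monitoring.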

[15] = Cytotoxicity against human HCC1428 cells after 96 hrs by Cell-Titer Blue assay; format: functional; details: HCC1428, 96 h
Mus musculus [16] = test: Toxicity in CD-1 mouse xenografted with human MDA-MB-231 cells assessed as weight loss at 100 to 200 mg/kg, ip measured for 7 days; format: organism-based; parameters: dose 100-200 mg/kg, route intraperitoneal; details: in vivo, 168 h
[17] = target: Cyclin-dependent kinase 4/cyclin D1 (Homo sapiens) (UniProt P11802+P24385); test: Inhibition of recombinant CDK4/cyclinD1 in human MCF7 cells assessed as inhibition of retinoblastoma phosphorylation at Ser780 at 0.5 to 5 uM after 24 hrs by Western blotting analysis; format: cell-based
How it was run: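 Breast carcinoma cells were given increasing concentrations for 24 h. Total lysates (100 μg, 10% SDS-PAGE) were immunoblotted with antibodies against Ser780-phosphorylated and non-phosphorylated RB. Bands were read on an infrared scanning system.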

[18] = target: Macrophage colony-stimulating factor 1 receptor (Homo sapiens, UniProt P07333); test: Inhibition of FMS (unknown origin)
Macrophage colony-stimulating factor 1 receptor, sequence (P07333 whole entry): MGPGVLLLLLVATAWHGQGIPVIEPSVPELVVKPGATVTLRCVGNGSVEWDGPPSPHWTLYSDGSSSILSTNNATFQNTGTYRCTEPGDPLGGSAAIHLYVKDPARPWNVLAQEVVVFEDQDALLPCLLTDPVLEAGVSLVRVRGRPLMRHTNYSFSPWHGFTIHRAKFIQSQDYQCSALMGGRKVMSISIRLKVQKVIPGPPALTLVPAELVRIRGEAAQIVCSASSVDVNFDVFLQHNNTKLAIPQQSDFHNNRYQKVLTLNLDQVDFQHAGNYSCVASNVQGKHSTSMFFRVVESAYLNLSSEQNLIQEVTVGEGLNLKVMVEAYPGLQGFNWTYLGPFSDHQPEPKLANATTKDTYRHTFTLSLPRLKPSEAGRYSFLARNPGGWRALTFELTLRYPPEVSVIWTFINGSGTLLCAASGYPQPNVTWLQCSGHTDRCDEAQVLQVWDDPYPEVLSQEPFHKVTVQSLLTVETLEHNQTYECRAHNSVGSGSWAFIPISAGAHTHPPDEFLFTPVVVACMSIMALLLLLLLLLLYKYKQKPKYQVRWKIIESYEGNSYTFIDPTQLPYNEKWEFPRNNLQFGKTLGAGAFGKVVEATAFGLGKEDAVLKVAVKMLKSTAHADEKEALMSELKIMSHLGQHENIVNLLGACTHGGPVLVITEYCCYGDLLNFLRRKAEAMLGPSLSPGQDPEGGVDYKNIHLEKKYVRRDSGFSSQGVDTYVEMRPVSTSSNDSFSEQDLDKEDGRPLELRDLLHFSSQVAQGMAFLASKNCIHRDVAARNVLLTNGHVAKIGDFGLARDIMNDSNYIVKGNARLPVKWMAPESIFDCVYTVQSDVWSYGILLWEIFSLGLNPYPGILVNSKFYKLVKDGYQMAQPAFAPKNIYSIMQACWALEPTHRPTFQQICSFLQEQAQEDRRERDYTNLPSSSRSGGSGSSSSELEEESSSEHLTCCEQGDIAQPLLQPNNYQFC

MCF7 [19] = test: Cell cycle arrest in human MCF7 cells assessed as accumulation at G1 phase at 0.5 to 1 uM after 24 hrs by propidium iodide staining-based flow cytometric analysis; format: functional
How it was run: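 Cells plated at 1.0 × 10^6 per dish, then treated 24 h later with increasing concentrations for 24 h. Floating and adherent cells were pooled, PBS-washed and fixed in ice-cold 70% ethanol for at least 24 h. They were then stained with propidium iodide plus RNase A for 30 min at 37 °C. Percentage of cells in each phase was read by flow cytometry.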

MCF7 [20] = test: Induction of apoptosis in human MCF7 cells assessed as PARP cleavage at 1 to 10 uM after 24 hrs by Western blotting analysis; format: functional, cell-based
NCI-H417 = test: Cytotoxicity against human NCI-N417 cells after 96 hrs by Cell-Titer Blue assay; format: functional; details: NCI-H417, 96 h
MDA-MB-231 [21] = test: Inhibition of PI3K in human MDA-MB-231 cells assessed as inhibition of Akt phosphorylation at Ser473 at 0.1 to 10 uM after 24 hrs by Western blotting analysis; format: cell-based
How it was run: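 Total lysates (100 μg) were run on 10% SDS-PAGE and immunoblotted for Ser473-phosphorylated and total AKT, with GAPDH as loading control. Detection used infrared-dye secondary antibodies.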

DU-145 = test: Cytotoxicity against human DU145 cells after 96 hrs by Cell-Titer Blue assay; format: functional, cell-based; details: DU-145, 96 h
MDA-MB-231 [22] = test: Cell cycle arrest in human MDA-MB-231 cells assessed as accumulation at sub-G1 phase at 0.5 to 1 uM after 48 hrs by propidium iodide staining-based flow cytometric analysis; format: functional
MCF7 [23] = test: Induction of apoptosis in human MCF7 cells assessed as PARP cleavage after 24 hrs by Western blotting analysis; format: functional, cell-based
Mus musculus [24] = test: Toxicity in NCR nude mouse xenografted with human MDA-MB-231 cells assessed as weight loss at 50 mg/kg, ip […] administered on alternative days measured every 2 days up to 21 days; format: organism-based; parameters: dose 50 mg/kg, route intraperitoneal; details: in vivo
How it was run: (§1)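 MDA-MB-231 cells orthotopically implanted into mammary fat pads of 6–8 week old female nude mice (n=11 per group). Dosing began when average tumour volume reached 100 mm3. Lactate salt in PBS or vehicle was given intraperitoneally every other day (Q2D). Tumour volumes and body weights were recorded every 2 days over 21 days; mean ± SEM.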

COLO 205 = test: Cytotoxicity against human COLO205 cells after 96 hrs by Cell-Titer Blue assay; format: functional; details: COLO 205, 96 h
MDA-MB-468 = test: Cytotoxicity against human MDA-MB-468 cells after 96 hrs by Cell-Titer Blue assay; format: functional; details: MDA-MB-468, 96 h
MDA-MB-231 [25] = test: Antitumor activity against ip dosed human MDA-MB-231 cells xenografted in NCR nude mouse assessed as inhibition of tumor growth administered as […] on alternative days measured every 2 days up to 21 days; format: functional, organism-based; how it was run: as §1
2008 = test: Cytotoxicity against human 2008 cells after 96 hrs by Cell-Titer Blue assay; format: functional; details: Homo sapiens, 2008, 96 h
MDA-MB-231 [26] = test: Induction of apoptosis in human MDA-MB-231 cells assessed as PARP cleavage at 1 to 10 uM after 24 hrs by Western blotting analysis; format: functional, cell-based

CN1CCN(c2ccc(Nc3ncc4cc(C#N)c(=O)n(C5CCCC5)c4n3)cc2)CC1 [NARAZACICLIB]
GI50 [1]: 100 nM | IC50 [2]: 12.2 nM | GI50 [3]: 25 nM | GI50 (MDA-MB-157): 1000 nM | GI50 (K562): 100 nM | IC50 (K562): 50 nM | GI50 [4]: 100 nM | Activity (MCF7 [5]): Active | GI50 (HCT-15): 300 nM | GI50 [6]: 750 nM | GI50 (A549): 200 nM | GI50 [7]: 200 nM | IC50 [8]: 3.8 nM | Activity (MDA-MB-231 [9]): Dose-dependent effect | GI50 [10]: 500 nM | IC50 [11]: 26 nM | GI50 (NCI-N87): 900 nM | IC50 [12]: 11.1 nM | GI50 [13]: 100 nM | survival at 240 h [14]: 100% | GI50 [15]: 300 nM | Activity (Mus musculus [16]): Non-toxic | inhibition [17]: Active | IC50 [18]: 10 nM | Activity (MCF7 [19]): Active | Activity (MCF7 [20]): Active | GI50 (NCI-H417): 250 nM | inhibition (MDA-MB-231 [21]): Active | GI50 (DU-145): 50 nM | Activity (MDA-MB-231 [22]): Active | Activity (MCF7 [23]): Dose-dependent effect | Activity (Mus musculus [24]): Non-toxic | GI50 (COLO 205): 100 nM | GI50 (MDA-MB-468): 2000 nM | inhibition (MDA-MB-231 [25]): Dose-dependent effect | GI50 2008: 1500 nM | Activity (MDA-MB-231 [26]): Active
